Measurements of several laboratories.
Lines come from different studies, so protocols differ.
EDNRB: Endothelin receptor type B (EDNRB, Homo sapiens, UniProt P24530)
MAOB: Amine oxidase [flavin-containing] B (MAOB, Homo sapiens, UniProt P27338)
TNFAIP3: TNFAIP3 (Homo sapiens, UniProt P21580)

COc1ccc(S(=O)(=O)N(CC(=O)NO)CC(C)C)cc1 — inhibition (Matrix metalloproteinase-9 (MMP9, Homo sapiens, UniProt P14780, Q279R); enzyme activity, inhibitor; 0.1 µM): 96%
COc1cc(Nc2ncc(F)c(Nc3ccc4c(n3)NC(=O)C(C)(C)O4)n2)cc(OC)c1OC — inhibition (NUAK family SNF1-like kinase 2 (NUAK2, Homo sapiens, UniProt Q9H093); binding, competition with immobilised ligand; 10 µM): 97%
CC(C)N1CCC[C@H]1CNC(=O)c1cn(C2CCCC2)c(=O)c2c1c1ccccc1n2C — inhibition (EDNRB; ligand displacement, radioligand; 10 µM): 3%
Cc1ccc(OP(=O)(Oc2ccc(C)cc2)Oc2ccc(C)cc2)cc1 — inhibition (Cholinesterase (Bche, Mus musculus, UniProt Q03311); enzyme activity, inhibitor; mouse; oral, 240 mg/kg): 20%
CN(CCN1CCC(OC(=O)Nc2ccccc2-c2ccccc2)CC1)C(=O)c1ccc(CN2CCC(C(N)=O)CC2)cc1 — inhibition (EDNRB; ligand displacement, radioligand; 1 µM): 11%
C[C@H](C(=O)N[C@H]1COc2ccccc2[C@@H]1S(C)(=O)=O)c1ccc(F)cc1 — inhibition (MAOB; enzyme activity, inhibitor; 10 µM): 11%
CC(C)C[C@H](NC(=O)[C@H]1O[C@@H]1C(=O)O)C(=O)NCCCCN=C(N)N — inhibition (Cathepsin L2 (CTSV, Homo sapiens, UniProt O60911); enzyme activity, inhibitor; 5 nM): 17%
COCc1c(-c2cc3cc(C)cc(OC)c3s2)c2c(N)ncnn2c1CN1CCNC(=O)C1 — inhibition (MAOB; enzyme activity, inhibitor; 10 µM): 5%
O=c1ccoc2ccc(OCCCCN3CCCCC3)cc12 — inhibition (MAOB; enzyme activity, inhibitor, fluorescence; 10 µM): 63%
Cc1ncc(C)n2nc(/C=C/c3nc(N4CCCC4)cc(N4CCOCC4)n3)nc12 — inhibition (Matrix metalloproteinase-9 (MMP9, Homo sapiens, UniProt P14780); enzyme activity, inhibitor; 10 µM): 12%
CN(C)C(=O)COC(=O)Cc1ccc(OC(=O)c2ccc(NC(=N)N)cc2)cc1 — inhibition (TNFAIP3; enzyme activity, inhibitor; 10 µM): 4%
O=C(Nc1cccnn1)N1CCN([C@@H]2CCOc3cc(C(F)(F)F)ccc32)CC1 — inhibition (EDNRB; cell-free assay; 20 µM): -5%
N=C(N)c1ccc2cc(OC(=O)c3ccc(N=C(N)N)cc3)ccc2c1 — inhibition (TNFAIP3; enzyme activity, inhibitor; 10 µM): 13%
CN1CCN(CCCCOc2ccc3occc(=O)c3c2)CC1 — inhibition (MAOB; enzyme activity, inhibitor, fluorescence; 10 µM): 20%
